STAT3 inh-1: IL-6 driven STAT3 reporter inhibitors, primary screen, U3A cells, luciferase, luminescence, MLSCN library | IL-6 STAT3-luciferase reporter; host cell line lacks STAT1 | inhibition, % at 5.5 µM | hit rate 0.89% among 190,000 | AID 862, 2007;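 active = inhibition above the mean inhibition across all screened compounds plus 3 SD, cut at about 44% in these data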
PPC-1+TRAIL kill: compounds killing PPC-1 cancer cells with TRAIL present, primary screen, TRAIL potentiator project, ATPLite luminescence, uHTS; PPC-1 cells + TRAIL, ATPLite viability luminescence; hit rate 0.41% among 220,000; cell killing (% activity), % at 4 µM or 5 µM;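 active = cell killing above 50% in the first pass at 4 µM, then a duplicate retest at 5 µM averaging 50% or more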
TRAIL sens C8: viability loss with TRAIL in NB7+C8 cells, primary screen, TRAIL sensitizer project, cell-based, ATPlite luminescence; AID 624354, 2012; hit rate 1% among 360,000; inhibition (viability loss, TRAIL sensitization), % at 10 µM;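 active = compounds causing at least 50% loss of cell viability in the single-dose screen, relative to plate controls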
FLuc stim CS: FLuc activators, initial screening, artefact control for FLuc-dependent activation tests, biochemical, ATPlite luminescence; Luciferin 4-monooxygenase (Photinus pyralis), P08659; ATPlite luciferase biochemical, 10 min; 0 = ATP-free wells, 1 = DMSO control; activation factor at 10 µM; 200,000 tested, under 10 active;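 active = luciferase activation factor, scaled between plate controls, of at least 2 with compound at 10 µM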
Target sequence (P08659 whole entry, looked up): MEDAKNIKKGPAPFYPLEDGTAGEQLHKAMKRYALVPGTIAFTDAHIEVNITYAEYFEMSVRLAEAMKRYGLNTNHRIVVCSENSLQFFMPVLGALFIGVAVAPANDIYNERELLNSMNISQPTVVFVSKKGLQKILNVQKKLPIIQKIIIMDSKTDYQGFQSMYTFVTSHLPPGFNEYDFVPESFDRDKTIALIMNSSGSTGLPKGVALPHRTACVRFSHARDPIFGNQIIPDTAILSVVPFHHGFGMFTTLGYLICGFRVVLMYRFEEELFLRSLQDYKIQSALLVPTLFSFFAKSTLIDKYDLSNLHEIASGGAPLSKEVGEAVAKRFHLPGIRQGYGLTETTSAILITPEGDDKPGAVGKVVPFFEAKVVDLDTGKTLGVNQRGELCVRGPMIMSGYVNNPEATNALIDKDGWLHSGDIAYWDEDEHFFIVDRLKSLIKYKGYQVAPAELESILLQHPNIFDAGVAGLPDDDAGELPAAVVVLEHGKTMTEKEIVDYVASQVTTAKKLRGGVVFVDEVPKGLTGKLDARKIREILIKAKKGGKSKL
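Material: Luciferase/luciferin reagent mix | Doses: Test compounds dosed from 2 mM stocks in 100% DMSO | Timing: 10 min incubation after luciferase reagent addition, room temperature | Measured by: Luminescence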
FLuc inh counter: firefly luciferase enzyme inhibitors, primary screen, artefact control for luciferase-based inhibitor screens, biochemical, luminescence, ATPLite; Luciferin 4-monooxygenase (Photinus pyralis), P08659; 10 min; inhibition, % at 10 µM; hit rate 1.5% among 200,000;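 active = inhibition above about 50% when tested at 10 µM, limit read from the data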
HSP90 refold inh: HSP90 inhibitors, primary screen, cell lysate, luminescence | AID 1789, 2009 | Rabbit reticulocyte lysate, luciferase refolding luminescence, 3 h | hit rate 0.91% among 290,000 | Heat shock protein HSP 90 (rabbit reticulocyte lysate; luciferase refolding) | inhibition, % at 5.6 µM;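 active = inhibition above the screen-wide mean plus 3 SD, computed separately per campaign, cut at about 16% in these data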;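 note: inhibitors lower the luminescence because luciferase stays unfolded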
STAT3 inh-2: STAT3 reporter inhibitors, retest of hits, confirmation, U3A cells, luciferase, luminescence. inhibition, % at 5.7 µM. shares compounds with STAT3 inh-1. hit rate 45% among 1,200. IL-6 STAT3 luciferase reporter; cell line lacks STAT1;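 active = inhibition above the hit cutoff computed for the primary STAT3 screen, cut at about 44% in these data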
NFkB inh 2: NF-kB reporter inhibitors in human cells, confirmation, counter-screen for STAT3 inhibitor project, cell-based, HEK293T, luciferase, TNF-alpha stimulus. TNF-alpha induced. shares compounds with STAT3 inh-1. inhibition, % at 5.7 µM. hit rate 36% among 1,200;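 active = inhibition above the mean of solvent-only control wells plus 3 SD, cutoff set per campaign, cut at about 13% in these data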
STAT1 inh 2: STAT1 reporter inhibitors, IFN-gamma induced, confirmation, counter-screen for STAT3 inhibitor project, cell-based, NIH 3T3, luciferase luminescence; shares compounds with STAT3 inh-1; NIH 3T3 STAT1-luciferase reporter; inhibition, % at 5.7 µM; hit rate 27% among 1,200;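 active = inhibition above the mean plus 3 SD of solvent-only control wells, limit set per screening run, cut at about 16% in these data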
Numbers stand for hits; n = inactive; x = no result shown. Hits are enriched below; roughly 2.2% of the tested compounds scored in any of these assays.

SMILES	STAT3 inh-1	PPC-1+TRAIL kill	TRAIL sens C8	FLuc stim CS	FLuc inh counter	HSP90 refold inh	STAT3 inh-2	NFkB inh 2	STAT1 inh 2
Cc1ccc(CN=c2c([N+](=O)[O-])nn(-c3cccc(Cl)c3)n2O)cc1	n	n	n	n	n	n	x	x	x
c1ccc(-c2ccncn2)cc1	x	x	n	x	x	x	x	x	x
Nc1c([N+](=O)[O-])cc2c3c(cccc13)CC2	x	x	n	x	x	x	x	x	x
Cc1ccc(C(OCC(O)CNC(CO)C(O)c2ccc([N+](=O)[O-])cc2)c2ccccc2)cc1 (stereo unspecified)	x	x	n	x	x	n	x	x	x
Cn1c(=O)c2ncn(CC(=O)Nc3cccc(-c4nc5ccccc5s4)c3)c2n(C)c1=O	n	n	n	n	n	n	x	x	x
Cc1nn(Cc2ccc(Cl)cc2Cl)c(C)c1NC(=O)C1C2CCC(O2)C1C(=O)O (stereo unspecified)	47.2	n	n	n	n	n	n	n	n
CCCCOc1ccc(Br)cc1CSC(=N)N	57.8	n	n	n	n	n	70.7	25.1	20.8
CC(C)Oc1cccc(-c2cc(C(=O)N3CCN(c4ncccn4)CC3)c3ccccc3n2)c1	n	n	n	n	n	n	x	x	x
Cc1cc(=O)n2[nH]c(-c3ccccc3)cc2n1	n	n	n	n	n	n	x	x	x
COc1cc(CC(=O)OCC(=O)Nc2sccc2C(N)=O)cc(OC)c1OC	58	n	n	n	n	n	55	n	22
Cc1nc(SCC(=O)Nc2ccc(CN3CCCC3)cc2)c2c(C)c(C)sc2n1	x	x	n	x	x	x	x	x	x
C[C@H](CO)N1C[C@H](C)[C@H](CN(C)S(=O)(=O)c2ccc(C#N)cc2)OCc2cnnn2CCCC1=O	x	x	n	x	x	x	x	x	x
c1ccc2c(c1)[nH]c1c(N3CCCC3)ncnc12	46	n	n	n	n	n	n	18	23
CCC(=O)NC(=S)Nc1ccc(NC(=O)c2ccc(Br)o2)cc1	n	n	n	n	n	n	x	x	x
Cc1nn2cc(-c3ccccc3)nc2s1	52.2	n	n	n	n	n	n	n	n
COc1ccc(CC2=C(O)c3ccccc3C(=O)C2=O)cc1	x	x	n	x	x	n	x	x	x
Cc1cc(-n2c(C)cc(C(=O)CSc3ncnc4ccccc34)c2C)no1	75	n	n	n	n	n	75	25	23
Cc1ccc(/C=C/c2nnc(-c3cccs3)o2)cc1	63.8	n	n	n	50.9	n	n	n	n
CC(C)C(NC(=O)c1ccc(C(C)(C)C)cc1)C(=O)Nc1cccc(S(N)(=O)=O)c1 (stereo unspecified)	44	n	n	n	n	n	n	n	n
Cc1cccc(C)c1OCC(O)CN1CCC(CN2C(=O)c3cccc4cccc(c34)C2=O)CC1 (stereo unspecified)	n	n	n	n	n	n	x	x	x
CC(C)(C)c1ccc(C2C(C#N)=C(N)Oc3n[nH]c(-c4cccnc4)c32)cc1 (stereo unspecified)	x	n	n	x	x	n	x	x	x
O=C(Nc1ccncc1)c1ccc2c(c1)C(=O)N(C1CCCCC1)C2=O	75.3	n	n	n	n	n	66.0	n	n
Fc1ccc(Sc2ccccc2CNC2=NCCN2)cc1	46	n	n	n	n	n	n	n	n
CCNC(=S)NNC(=O)c1cc(-c2ccc(OC)cc2)nc2ccccc12	74	88	89	n	96	n	n	28	n
COCc1nnc(NC(=O)C2CC(=O)N(CCc3ccc(F)cc3)C2)s1 (stereo unspecified)	x	x	n	x	x	n	x	x	x
SMILES	STAT3 inh-1	PPC-1+TRAIL kill	TRAIL sens C8	FLuc stim CS	FLuc inh counter	HSP90 refold inh	STAT3 inh-2	NFkB inh 2	STAT1 inh 2
CCc1nnc(NC(=O)c2ccc(OC)cc2)s1	57.3	n	n	n	83.2	n	n	n	n
CCOc1ccc(C(=O)NCCc2ccc3c(c2)OCCO3)cc1	n	n	n	n	n	n	x	x	x
COC(=O)c1ccc(NC(=O)c2ccc(CN3CCOCC3)cc2)cc1	54.1	n	n	n	n	n	n	n	n
CC(=O)c1cccc(N=c2scc(-c3ccc(S(=O)(=O)N4CCOCC4)cc3)n2CCO)c1	75.2	n	n	n	n	n	77.5	26.9	25.3
O=C1C(C=Nc2ccc(F)cc2)=C(O)c2ccccc21	51	n	57	n	77	n	n	n	n
Cc1c(C(C)C)c(=O)n(-c2ccc(S(=O)(=O)NCc3ccccc3)cc2)n1C	81	n	n	n	n	n	80	30	21
COc1ccc(CNc2ncnc3c2[nH]c2ccccc23)cc1	x	n	n	x	x	n	x	x	x
Cc1cc(N=NC(=O)c2ccccc2)ccc1O	55.4	n	n	n	n	n	n	n	n
Cc1nnc(NC(=O)c2ccc(N3CCCC3=O)cc2)s1	x	x	n	x	x	x	x	x	x
Cc1ccc(S(=O)(=O)N(C)c2ccc(C(=O)NC3CCCCC3)cc2)cc1	x	x	n	x	x	x	x	x	x
Cc1cc(OCc2nc3ccccc3s2)ccc1N	x	n	n	x	x	n	x	x	x
CC(C)OCCCNc1ncnc2c1[nH]c1ccccc12	65.9	n	n	n	n	n	61.6	17.5	32.4
NC1=NC(=O)C(=Cc2ccccc2)S1	x	x	n	x	x	x	x	x	x
Cc1ccc(CNC(=O)c2cc3c(C)nc4ccccc4c3o2)cc1	54.5	n	n	n	n	n	n	n	23.6
O=c1[nH]c(CSc2ccccn2)nc2c1oc1ccccc12	71	n	n	n	61	n	n	n	n
Cc1cccc(C)c1NC(=O)N1CCN(c2nc3ccccc3s2)CC1	56.5	n	n	n	n	n	56.8	n	n
Cc1cc(C)nc(SCC(=O)Nc2ccc(N3CCOCC3)c(Cl)c2)n1	45	n	n	n	n	n	51	n	24
CCOc1ccc(NC(=O)N2CCN(S(C)(=O)=O)CC2)cc1	n	n	n	n	n	n	x	x	x
CCOC(=O)c1ccc(NC(=O)CSc2nc3cccnc3n2C)cc1	54	n	n	n	n	n	n	n	n
Cc1ccc2c(C)nc(Nc3nc(CSc4nc5ccccc5[nH]4)cc(=O)[nH]3)nc2c1	53.0	n	n	n	n	n	45.4	n	n
Cc1cc(C)nc(Nc2n[nH]c(-c3cccc4ccccc34)n2)n1	n	n	n	n	n	n	x	x	x
Cc1ccc(C)c(N2CCN(C(=O)c3ccc(CS(=O)Cc4cccc(Cl)c4)o3)CC2)c1 (stereo unspecified)	x	x	n	x	x	n	x	x	x
Cc1c(C(C)C)c(=O)n(-c2ccc(S(=O)(=O)NC3CCCCC3)cc2)n1C	53	n	n	n	n	n	59	14	21
CCOc1cccc2cc(-c3cn4cc(C)ccc4n3)c(=O)oc12	69.1	n	65.8	n	67.6	n	n	n	n
